Assay [1] has as its system KB. Description: Ratio of ED50 for KB-7d cells to that of KB cells. It counts as functional, Homo sapiens. In short, it runs like this:
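Relative resistance (fold) taken as ED50 against KB-7d divided by ED50 against KB. Both values come from 3-day drug exposure, with ED50 interpolated from dose–response data as the concentration reducing cell number by 50%.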

For assay [2], the system named is KB. Description: Dose required to cause reduction in human nasopharyngeal KB-7d cancer cells after 3 days incubation. Type of assay: functional. The settings on record: 72 h, read-out: ED50 (the source's name). In short, it runs like this:
(§1)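 Cells grown at 37 °C, humidified 5% CO2, in RPMI-1640 with 25 mM HEPES, […], 10% (v/v) FBS and 100 µg/mL kanamycin. Drug exposure for 3 days. ED50 (concentration giving 50% reduction in cell number) interpolated from dose–response data. Triplicate tests, variation no more than 5%; independent ED50 determinations varied no more than 30%.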

The next assay relates to PC-3. Description: Dose required for reduction in human prostate PC-3 cancer cells after 3 days incubation. Type of assay: functional. The settings on record: PC-3, 72 h, read-out: ED50 (the source's name). In short, it runs like this: as §1
Another assay deals with 1A9/ptx-10. Description: Dose required for reduction in paclitaxel resistant human ovarian 1A9-PTX10 cancer cells after 3 days incubation. It counts as functional. The settings on record: 1A9/ptx-10, 72 h, read-out: ED50 (the source's name). The method in brief:
as §1

A further assay deals with U-87 MG. Description: Dose required for reduction in human glioblastoma U-87-MG cancer cells after 3 days incubation. It counts as functional, U-87MG ATCC. The settings on record: 72 h, read-out: ED50 (the source's name). In short, it runs like this: as §1
For assay [3], the system named is KB. Description: Dose required to cause reduction in human nasopharyngeal KB cancer cells after 3 days incubation. Type of assay: functional. The note with it: 72 h, read-out: ED50 (the source's name). In short, it runs like this: as §1
The test system of assay [4] is KB. Description: Dose required for reduction in camptothecin resistant human nasopharyngeal KB cancer cells after 3 days incubation. The settings on record: 72 h, read-out: ED50 (the source's name). It counts as functional. In short, it runs like this:
as §1

Assay [5] has as its system KB. Description: Dose required for reduction in etoposide resistant human nasopharyngeal KB-7d cancer cells after 3 days incubation. Type of assay: functional. The note with it: 72 h, read-out: ED50 (the source's name). In short, it runs like this:
as §1

The test system of assay [6] is KB. Description: Dose required for reduction in vincristine resistant human nasopharyngeal KB-VIN cancer cells after 3 days incubation. It counts as functional. The note with it: 72 h, read-out: ED50 (the source's name). The method in brief: as §1
For the next assay, the system named is A549. Description: Dose required for reduction in human lung A549 cancer cells after 3 days incubation. It counts as functional. The settings on record: A549, 72 h, read-out: ED50 (the source's name). In short, it runs like this: as §1
A further assay concerns MCF7. Description: Dose required for reduction in human breast MCF-7 cancer cells after 3 day incubation. It counts as functional. The settings on record: MCF7, 72 h, read-out: ED50 (the source's name). In short, it runs like this:
as §1

Assay [7] has as its system CAKI-1. Description: Dose required for reduction in human renal CAKI-1 cancer cells after 3 days incubation. It counts as functional. The settings on record: CAKI-1, 72 h, read-out: ED50 (the source's name). In short, it runs like this:
as §1

A further assay has as its system HCT-8. Description: Dose required for reduction in human ileocecal HCT-8 cancer cells after 3 day incubation. Type of assay: functional. The note with it: HCT-8, 72 h, read-out: ED50 (the source's name). In short, it runs like this:
as §1

For the next assay, the system named is 1A9. Description: Dose required to cause reduction in human ovarian 1A9 cancer cells after 3 days incubation. It counts as functional. The settings on record: 1A9, 72 h, read-out: ED50 (the source's name). The method in brief: as §1
Assay [8] has as its target T1, DNA topoisomerase II (Homo sapiens) (UniProt P11388+Q02880). Description: Percentage of protein-linked DNA breaks in KB cells by [3H]thymidine incorporation. Type of assay: functional, cell-based. Details: concentration or dose not given beside the values. The method in brief:
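KB cells labelled overnight with 0.5 µCi/mL [methyl-3H]thymidine ([…]), chased 2 h, then treated in duplicate with compound at 10 µg/mL for 1 h. Protein-associated DNA breaks measured as potassium–SDS precipitable radioactivity. Values expressed relative to VP-16 control set at 100%.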
In general terms: Uptake of a labelled nucleoside into DNA is a usual measure of proliferation.

Assay [9] addresses T1, DNA topoisomerase II (Homo sapiens). Description: Percentage of protein-linked DNA breaks in KB cells by [3H]thymidine incorporation at 5 ug/mL. It counts as functional, cell-based. In short, it runs like this: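 [3H]thymidine-prelabelled KB cells (0.5 µCi/mL, overnight, 2 h chase) treated in duplicate with compound at 5 µg/mL for 1 h. Protein-linked DNA breaks read as potassium–SDS precipitable radioactivity, given as percent of the VP-16 control set at 100%.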

The test system of assay [10] is CAKI-1. Description: Dose required for reduction in human renal CAKI-1 cancer cells after 3 days incubation; NA = not applicable. Type of assay: functional, cell-based. The method in brief:
as §1

The subject of assay [11] is KB. Description: Dose required for reduction in human nasopharyngeal KB-7d cancer cells after 3 days incubation. The settings on record: 72 h, read-out: ED50 (the source's name). Type of assay: functional. The method in brief: as §1

Data on four molecules can be found in ChEMBL document CHEMBL1138779, “Antitumor agents. 234. Design, synthesis, and biological evaluation of novel 4beta-[(4' '-benzamido)-amino]-4'-o-demethyl-epipodophyllotoxin derivatives” (2004).

≈ marks a conversion by molar mass, not a printed value. Where “and” joins values, the source holds several entries; their conditions need not be identical. Equal values may be shown once. Calls of active or inactive are those of the source. No cut-off for these calls is given here.

Consider `COc1cc([C@@H]2c3cc4c(cc3[C@@H](O[C@@H]3O[C@@H]5CO[C@@H](C)O[C@H]5[C@H](O)[C@H]3O)[C@H]3COC(=O)[C@H]23)OCO4)cc(OC)c1O` [ETOPOSIDE], for which the Relative resistance with KB [1] is >20. Moreover, the EC50 is > 10 µg/mL in the assay with KB [2]; > 100 µM with PC-3; > 5 µM in the assay with 1A9/ptx-10; 73.6 µM in the assay with U-87 MG; 0.5 µg/mL and 300 nM in the assay with KB [3]; 7 µM in the assay with KB [4]. The EC50 was 17.2 µM in the assay on KB [5]; > 100 µM with KB [6]; 10.6 µM in the assay on A549; 62.2 µM in the assay with MCF7; > 100 µM with CAKI-1 [7]; 62.9 µM in the assay with HCT-8. Also, in the assay with 1A9, the EC50 is 0.15 µM. In addition, the Activity in assay [8] and in assay [9] was 100% in each case.

Take `COc1cc([C@@H]2c3cc4c(cc3[C@@H](NC(=O)[C@@H](N)Cc3ccc(O)cc3)[C@H]3COC(=O)[C@H]23)OCO4)cc(OC)c1O`: the EC50 was > 100 µM in the assay with PC-3; > 5 µM in the assay on 1A9/ptx-10; > 100 µM with U-87 MG; 18.8 µM with KB [3]; 44.8 µM in the assay on KB [4]; 30.2 µM in the assay with KB [5]. The EC50 in the assay with KB [6] was > 100 µM; with A549, 54.3 µM; in the assay on MCF7 it was 41.7 µM; in the assay with HCT-8, > 100 µM; with 1A9, 3.3 µM. Moreover, the ED50 entry in the assay on CAKI-1 [10] is “inactive”.

Consider `COc1cc([C@@H]2c3cc4c(cc3[C@@H](Nc3ccc(NC(=O)[C@@H](Cc5ccc(O)cc5)NC(=O)OCc5ccccc5)cc3)[C@H]3COC(=O)[C@H]23)OCO4)cc(OC)c1O`, for which the EC50 with PC-3 is > 100 µM; with 1A9/ptx-10, 0.92 µM; in the assay on U-87 MG, > 100 µM; with KB [3], 0.49 µM; in the assay with KB [6], > 100 µM; in the assay on A549, 0.77 µM. Further, the EC50 is 1.9 µM in the assay on MCF7, > 100 µM in the assay with HCT-8 and 0.0086 µM in the assay with 1A9. For the same molecule, the ED50 entry with CAKI-1 [10] was “inactive”.

As to `COc1cc([C@@H]2c3cc4c(cc3[C@@H](Nc3ccc(C(=O)NCCc5ccc(O)cc5)cc3)[C@H]3COC(=O)[C@H]23)OCO4)cc(OC)c1O`, the Relative resistance in the assay on KB [1] is given as 32. Moreover, the EC50 in the assay with KB [11] was found to be 0.8 µg/mL (≈ 1.25 µM); with KB [3], 0.02 µg/mL. Moreover, the Activity was determined as 368% in assay [8] and 275% in assay [9].
